ChEMBL document CHEMBL2169816, “Noncyclam tetraamines inhibit CXC chemokine receptor type 4 and target glioma-initiating cells” (J Med Chem, 2012)
pEC50, pIC50: −log10 of the molar value. Activity calls are given as the source filed them. No cut-off for these calls is given here.

Legend:
MT4 = assay: (§1) Cytotoxicity against human MT4 cells expressing CXCR4 after 5 days by MTT assay; format: cell-based; details: mt4, 120 h, 120 h
Summary of the method: (§2)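 MT-4 cells, infected or not with HIV-1, exposed to a range of compound concentrations and left to proliferate for 5 days. Viable cells were counted by MTT colorimetric read-out. EC50 comes from protection against virus-induced cytopathic effect and CC50 from viability of uninfected cells.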

[1] = system: Human immunodeficiency virus 1; assay: Antiviral activity against HIV1 infected in MT4 cells expressing CXCR4 assessed as inhibition of virus-induced cytopathic effect after 5 days; format: functional, organism-based; summary of the method: as §2
[2] = (§3) Toxicity in iv dosed Hsd:ICR(CD-1) mouse measured up to 14 days; format: organism-based; details: Hsd:ICR(CD-1), in vivo
Summary of the method: (§4)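 Single iv tail-vein injection in physiological saline (0.9% NaCl) to Hsd:ICR (CD-1) mice; groups of 4 (2 male, 2 female) at doses of 1, 2, 3, 3.5 and 4 mg/kg. Viability/mortality and clinical signs checked during first 30 min and at ~1, 2, 3, 5 h on day 1, then through days 2–15; 14-day observation; body weights recorded; necropsy of all animals.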

Mus musculus [3] = assay: as §3; format: organism-based; details: in vivo, 336 h; summary of the method: as §4
[4] = Cytotoxicity against human GBM1 assessed as cell viability after 7 days by trypan blue staining method in presence of CXCL12 relative to control; details: GBM1 cells, read-out: Activity
Summary of the method: (§5)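 Dissociated neurospheres (acutase, 3 min) were counted and equal numbers seeded in triplicate per condition. Cells were treated or not with CXCR4 inhibitors (1 μM), with or without CXCL12. After 7 days cells were counted and viability expressed relative to untreated control.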

[5] = Cytotoxicity against human GBM1 assessed as cell viability after 7 days by trypan blue staining method relative to control; details: GBM1 cells, read-out: Activity; summary of the method: as §5
Mus musculus [6] = assay: Toxicity in Hsd:ICR(CD-1) mouse assessed as mortality at 2.5 mg/kg, iv after 1 min; format: organism-based; parameters: dose 2.5 mg/kg, route intravenous; details: in vivo
[7] = biological target: Voltage-gated inwardly rectifying potassium channel KCNH2 (Homo sapiens, UniProt Q12809); assay: Inhibition of human ERG expressed in CHOK1 cells after 5 mins by whole-cell patch clamp assay; format: cell-based, CHO-K1
Sequence of Voltage-gated inwardly rectifying potassium channel KCNH2 (Q12809 whole entry): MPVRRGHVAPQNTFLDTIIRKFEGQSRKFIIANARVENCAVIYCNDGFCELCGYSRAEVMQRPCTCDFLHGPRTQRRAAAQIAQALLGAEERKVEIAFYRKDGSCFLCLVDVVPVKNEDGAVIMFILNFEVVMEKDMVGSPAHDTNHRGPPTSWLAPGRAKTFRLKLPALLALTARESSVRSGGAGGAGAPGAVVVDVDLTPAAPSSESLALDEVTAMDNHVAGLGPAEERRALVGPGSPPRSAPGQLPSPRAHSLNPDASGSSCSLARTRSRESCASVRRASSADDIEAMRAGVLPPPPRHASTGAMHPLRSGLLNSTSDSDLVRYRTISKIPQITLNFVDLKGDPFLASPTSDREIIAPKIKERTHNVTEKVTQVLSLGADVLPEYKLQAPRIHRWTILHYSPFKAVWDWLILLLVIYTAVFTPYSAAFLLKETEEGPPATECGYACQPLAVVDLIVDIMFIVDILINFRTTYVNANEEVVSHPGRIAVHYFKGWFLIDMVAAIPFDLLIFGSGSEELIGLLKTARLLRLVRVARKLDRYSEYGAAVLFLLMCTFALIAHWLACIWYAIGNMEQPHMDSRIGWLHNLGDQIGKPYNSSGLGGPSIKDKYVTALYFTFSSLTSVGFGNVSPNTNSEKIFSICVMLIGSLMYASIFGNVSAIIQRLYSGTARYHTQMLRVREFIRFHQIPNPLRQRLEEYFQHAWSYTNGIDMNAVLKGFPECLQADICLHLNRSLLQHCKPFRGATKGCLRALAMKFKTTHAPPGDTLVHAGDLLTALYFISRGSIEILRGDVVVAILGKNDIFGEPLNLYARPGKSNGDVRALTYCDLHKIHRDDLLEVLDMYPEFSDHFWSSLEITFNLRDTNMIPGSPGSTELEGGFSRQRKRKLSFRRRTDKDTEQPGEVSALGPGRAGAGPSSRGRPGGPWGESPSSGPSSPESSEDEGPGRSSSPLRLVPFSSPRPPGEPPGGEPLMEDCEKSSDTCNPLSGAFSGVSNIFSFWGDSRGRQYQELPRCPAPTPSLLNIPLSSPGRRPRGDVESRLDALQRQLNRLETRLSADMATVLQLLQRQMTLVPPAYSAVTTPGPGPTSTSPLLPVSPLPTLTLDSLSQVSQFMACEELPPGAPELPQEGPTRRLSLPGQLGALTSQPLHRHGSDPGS

[8] = biological target: T1, C-X-C chemokine receptor type 4 (Homo sapiens, UniProt P61073); assay: Antagonist activity at human recombinant CXCR4 expressed in CHO cells assessed as inhibition of SDF1a-induced electrical impedance by dielectric spectroscopic analysis; format: functional, cell-based
T1 sequence (P61073 whole entry): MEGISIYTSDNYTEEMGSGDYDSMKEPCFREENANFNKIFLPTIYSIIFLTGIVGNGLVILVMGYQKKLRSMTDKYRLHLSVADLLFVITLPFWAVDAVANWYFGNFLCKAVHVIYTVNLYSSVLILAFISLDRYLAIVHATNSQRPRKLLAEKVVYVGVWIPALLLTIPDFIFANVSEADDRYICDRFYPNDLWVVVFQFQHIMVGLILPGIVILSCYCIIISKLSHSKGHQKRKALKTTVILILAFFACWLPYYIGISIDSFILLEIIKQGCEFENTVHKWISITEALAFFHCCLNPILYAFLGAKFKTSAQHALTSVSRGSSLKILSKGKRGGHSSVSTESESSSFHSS
Summary of the method: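 CHO cells expressing recombinant human CXCR4. Antagonist mode: SDF-1a stimulant at 1 nM. Cellular impedance was read by cellular dielectric spectroscopy after incubation at 28 °C. Reference antagonist MIP-II was included. IC50 and KB were derived from concentration–response curves.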

[9] = as §1; format: cell-based; details: MT4 cells expressing CXCR4; summary of the method: as §2
GBM1 [10] = assay: Effect on human GBM1 cell differentiation xenografted in NOD-SCID mouse assessed as decrease in tumor number incubated for 7 days prior to xenografting measured after 40 days by MRI scanning analysis relative to control; format: functional, cell-based
Summary of the method: (§6)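 GBM1 neurospheres were pretreated in culture for 7 days, then dissociated, counted and checked for viability by trypan blue. 100.000 live cells were stereotactically injected into the right corpus striatum of 9-week-old NOD-SCID mice. At 40 days, contrast MRI (gadolinium-DTPA 0.25 mmol/kg ip) covered the whole brain and tumor volume was quantified.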

CD44null [11] = assay: Effect on human GBM2 cell differentiation assessed as increase in CD44null cells after 7 days by flow cytometric analysis; format: functional, cell-based
Summary of the method: (§7)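 Patient-derived GBM neurospheres were treated with 1 μM inhibitor for 7 days, then dissociated and blocked 15 min with 10 μg/mL human IgG. Staining was FITC anti-CD44 or IgG2b isotype, 20 min on ice in the dark, then PBS wash and propidium iodide to exclude dying cells. Flow cytometry gave CD44 null fraction and CD44 low/CD44 null ratio.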

GBM1 [12] = assay: Effect on human GBM1 cell differentiation xenografted in NOD-SCID mouse assessed as decrease in tumor size incubated for 7 days prior to xenografting measured after 40 days by MRI scanning analysis relative to control; format: functional, cell-based; summary of the method: as §6
CD44null [13] = assay: Effect on human GBM1 cell differentiation assessed as increase in CD44null cells after 7 days by flow cytometric analysis; format: functional, cell-based; summary of the method: as §7
Mus musculus [14] = assay: Toxicity in Hsd:ICR(CD-1) mouse assessed as mortality at 3 mg/kg, iv after 1 min; format: organism-based; parameters: dose 3 mg/kg, route intravenous; details: in vivo; summary of the method: as §4
[15] = biological target: T1, C-X-C chemokine receptor type 4; details: GBM2, 1 uM
[16] = biological target: T1, C-X-C chemokine receptor type 4; details: GBM2, 0.1 uM
[17] = biological target: T1, C-X-C chemokine receptor type 4; details: GBM2, 1 uM; remark: listed apart in the source
[18] = biological target: T1, C-X-C chemokine receptor type 4; details: GBM2, 1 uM; remark: listed apart in the source
[19] = biological target: T1, C-X-C chemokine receptor type 4; details: GBM2, 0.1 uM; remark: listed apart in the source
[20] = biological target: T1, C-X-C chemokine receptor type 4; details: GBM2, 1 uM; remark: listed apart in the source
[21] = biological target: T1, C-X-C chemokine receptor type 4; details: GBM2, 0.1 uM; remark: listed apart in the source
[22] = biological target: T1, C-X-C chemokine receptor type 4; details: GBM2, 1 uM; remark: listed apart in the source
Mus musculus [23] = assay: Toxicity in Hsd:ICR(CD-1) mouse assessed as mortality at 2 mg/kg, iv after 1 min; format: organism-based; parameters: dose 2 mg/kg, route intravenous; details: in vivo; summary of the method: as §4
hERG (KCNH2) = hERG (KCNH2) (Homo sapiens, UniProt Q12809); assay: Inhibition of human ERG expressed in CHOK1 cells at 10 uM after 5 mins by whole-cell patch clamp assay; format: cell-based; details: CHO-K1 cells expressing human ERG
Sequence of hERG (KCNH2) (Q12809 whole entry): as the sequence (Q12809 whole entry) above
Summary of the method: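 hERG-expressing CHO-K1 cells were tested by automated whole-cell patch-clamp, measuring inhibition of tail current. Compound was applied cumulatively at 0.1, 1 and 10 μM, 5 min each at room temperature. E-4031 served as reference.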

[24] = biological target: T1, C-X-C chemokine receptor type 4; details: GBM2, 1 uM; remark: listed apart in the source
[25] = Human immunodeficiency virus 1, MT4, 120 h

Row | SMILES | MTD at 336 h [2] | MLC (Mus musculus [3]) | viability at 168 h [4] | viability at 168 h [5] | pIC50 [8] | CC50 at 120 h [9] | pEC50 [1, 25] | Activity (CD44null [11]) | Activity (CD44null [13]) | inhibition [19] | inhibition [20] | inhibition [21] | inhibition [22] | also measured
1 | CC1CCCCN1CCCNCc1ccc(CNCCCN2CCCCC2C)cc1 (mixture of isomers; 11) [listing 1 of 2 here] | – | – | – | – | – | – | – | – | – | – | – | – | – | CC50 (MT4; read-out: CC50): > 44000 nM; pEC50 ([1]; mt4): 6.89
2 | C[C@@H]1CCCCN1CCCNCc1ccc(CNCCCN2CCCC[C@H]2C)cc1 [listing 1 of 2 here] | 2 mg/kg | 2.5 mg/kg | – | – | – | – | – | – | – | – | – | – | – | –
3 | C[C@@H]1CCCCN1CCCNCc1ccc(CNCCCN2CCCC[C@H]2C)cc1.Cl | – | – | > 80% | > 80% | 6.46 | > 44000 nM | 6.90 | – | – | – | – | – | – | Activity (Mus musculus [6]): Toxic; pIC50 [7]: < 4.00
4 | CC1CCCCN1CCCNCc1ccc(CNCCCN2CCCCC2C)cc1 (mixture of isomers; 11) [listing 2 of 2 here] | – | – | – | – | – | – | – | Active | Active | – | – | – | – | Activity (GBM1 [10]): Active; Activity (GBM1 [12]): Active
5 | C[C@@H]1CCCCN1CCCNCc1ccc(CNCCCN2CCCC[C@@H]2C)cc1.Cl (mixture of isomers) | 2.5 mg/kg | 3 mg/kg | > 80% | > 80% | 6.10 | 26000 nM | 6.86 | Active | Active | inactive | Active | inactive | Active | Activity (Mus musculus [14]): Toxic; pIC50 [7]: < 4.00; inhibition [15]: Active; inhibition [16]: inactive; inhibition [17]: Active; inhibition [18]: inactive
6 | C[C@H]1CCCCN1CCCNCc1ccc(CNCCCN2CCCC[C@@H]2C)cc1.Cl | 1.5 mg/kg | 2 mg/kg | > 80% | > 80% | 5.96 | > 44000 nM | 6.86 | Active | Active | inactive | inactive | inactive | inactive | Activity (Mus musculus [23]): Toxic; inhibition at 5 min, 10 µM (hERG (KCNH2)): < 25%; inhibition [24]: Active
7 | CC1CCCCN1CCCNCc1ccc(CNCCCN2CCCCC2C)cc1 (mixture of isomers; 1) | – | – | – | – | – | – | – | – | – | – | – | – | – | CC50 (MT4): > 25 µg/mL; pEC50 ([1]; mt4): 7.72
8 | C[C@@H]1CCCCN1CCCNCc1ccc(CNCCCN2CCCC[C@H]2C)cc1 [listing 2 of 2 here] | – | – | – | – | – | – | – | Active | Active | inactive | inactive | inactive | inactive | –
